Rows were chosen to be rich in hits. Some 1.5% of all compounds tested hit in one or more screens of this group.
PKA-R1A activ = activators of PKA-R1A holoenzyme, primary screen, biochemical, fluorescence polarization, Cy5-IP20, bovine R1A, mouse PKAc | cAMP-dependent protein kinase type I-alpha regulatory subunit (Bos taurus) + … | PKA-R1A dissociation; scaled: DMSO 0%, 113 µM cGMP 100% | activation, % at 11.4 µM | 340,000 compounds, 0.083% hits | AID 504707, 2011;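 active = percent activation above the mean of all tested compounds plus 3 SD, cut at about 19% in these data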;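 note: higher means more PKAc released from R1A so a rise in polarization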
Tb MetRS inh = T. brucei MetRS inhibitors, primary screen, biochemical, luminescence; methionyl-tRNA synthetase (Trypanosoma brucei brucei); purified T. brucei MetRS, ATP depletion, Kinase-Glo luminescence; inhibition, % at 11.9 µM; 360,000 compounds, 0.4% hits;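 active = inhibition above a per-plate cutoff of the control wells' mean inhibition plus 3 SD, cut at about 5.5% in these data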;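 note: 0% = DMSO wells median and 100% = median of wells with control inhibitor compound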
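Dosing: 11.9 µM single point; system: parasite MetRS enzyme; technique: luminescence of leftover ATP; times: 15 min enzyme-compound preincubation, 2 h reaction, 10 min detection, 25 °C; replicates: each compound tested once; read-out basis: percent inhibition relative to median high and low control wells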
Cardio protect = cardioprotection against H2O2-induced cell death, primary screen, uHTS, H9c2 cells, ATPLite luminescence | H9c2 cardiomyocytes, H2O2 injury protection, 2 h | protection from H2O2 cell death, % at 20 µM | 360,000 compounds, 0.63% hits | AID 588492, 2011;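 active = compounds giving at least 50% protection of heart cells from peroxide-induced death in the single-dose screen, raw or plate-pattern-corrected value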;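 note: 0% = DMSO wells with peroxide and 100% = DMSO wells without peroxide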
Rin1-Abl PPI inh = inhibitors of Rin1-Abl protein binding, primary screen, biochemical, TR-FRET. Tyrosine-protein kinase ABL1 (Homo sapiens) + Ras and Rab interactor 1 (Homo sapiens), …. inhibition, % at 7.35 µM. 360,000 compounds, 0.4% hits. AID 588664, 2011; in the data active = inhibition above about 5%, passing the limit was not always enough
Target sequence (P00519 whole entry, looked up): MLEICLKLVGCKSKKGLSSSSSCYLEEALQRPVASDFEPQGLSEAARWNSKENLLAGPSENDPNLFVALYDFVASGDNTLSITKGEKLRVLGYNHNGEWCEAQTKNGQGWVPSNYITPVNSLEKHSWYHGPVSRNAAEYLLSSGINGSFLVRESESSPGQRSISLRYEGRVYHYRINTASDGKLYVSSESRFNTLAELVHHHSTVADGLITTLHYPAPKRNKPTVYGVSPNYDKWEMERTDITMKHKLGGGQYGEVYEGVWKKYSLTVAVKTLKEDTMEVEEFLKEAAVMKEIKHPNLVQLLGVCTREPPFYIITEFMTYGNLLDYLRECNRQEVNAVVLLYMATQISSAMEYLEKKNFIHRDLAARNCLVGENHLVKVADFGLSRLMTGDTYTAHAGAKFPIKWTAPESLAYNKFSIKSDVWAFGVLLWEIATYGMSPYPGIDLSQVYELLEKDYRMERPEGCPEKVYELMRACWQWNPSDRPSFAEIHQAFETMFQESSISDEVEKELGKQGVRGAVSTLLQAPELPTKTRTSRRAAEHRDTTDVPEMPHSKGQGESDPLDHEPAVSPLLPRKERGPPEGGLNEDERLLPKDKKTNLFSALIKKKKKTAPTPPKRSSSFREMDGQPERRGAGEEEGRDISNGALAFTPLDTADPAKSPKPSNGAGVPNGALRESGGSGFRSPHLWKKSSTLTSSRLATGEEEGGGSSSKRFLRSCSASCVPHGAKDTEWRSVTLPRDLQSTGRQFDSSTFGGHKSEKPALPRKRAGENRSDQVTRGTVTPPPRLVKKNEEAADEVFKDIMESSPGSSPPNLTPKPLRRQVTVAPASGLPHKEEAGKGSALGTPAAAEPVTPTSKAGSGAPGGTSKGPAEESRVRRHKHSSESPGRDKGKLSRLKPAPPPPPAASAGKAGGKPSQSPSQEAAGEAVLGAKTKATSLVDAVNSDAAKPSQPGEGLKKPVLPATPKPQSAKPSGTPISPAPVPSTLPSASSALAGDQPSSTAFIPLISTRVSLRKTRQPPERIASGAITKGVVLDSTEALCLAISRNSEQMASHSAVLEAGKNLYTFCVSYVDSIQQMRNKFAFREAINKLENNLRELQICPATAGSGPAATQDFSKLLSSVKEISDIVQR
Target sequence (Q13671 whole entry, looked up): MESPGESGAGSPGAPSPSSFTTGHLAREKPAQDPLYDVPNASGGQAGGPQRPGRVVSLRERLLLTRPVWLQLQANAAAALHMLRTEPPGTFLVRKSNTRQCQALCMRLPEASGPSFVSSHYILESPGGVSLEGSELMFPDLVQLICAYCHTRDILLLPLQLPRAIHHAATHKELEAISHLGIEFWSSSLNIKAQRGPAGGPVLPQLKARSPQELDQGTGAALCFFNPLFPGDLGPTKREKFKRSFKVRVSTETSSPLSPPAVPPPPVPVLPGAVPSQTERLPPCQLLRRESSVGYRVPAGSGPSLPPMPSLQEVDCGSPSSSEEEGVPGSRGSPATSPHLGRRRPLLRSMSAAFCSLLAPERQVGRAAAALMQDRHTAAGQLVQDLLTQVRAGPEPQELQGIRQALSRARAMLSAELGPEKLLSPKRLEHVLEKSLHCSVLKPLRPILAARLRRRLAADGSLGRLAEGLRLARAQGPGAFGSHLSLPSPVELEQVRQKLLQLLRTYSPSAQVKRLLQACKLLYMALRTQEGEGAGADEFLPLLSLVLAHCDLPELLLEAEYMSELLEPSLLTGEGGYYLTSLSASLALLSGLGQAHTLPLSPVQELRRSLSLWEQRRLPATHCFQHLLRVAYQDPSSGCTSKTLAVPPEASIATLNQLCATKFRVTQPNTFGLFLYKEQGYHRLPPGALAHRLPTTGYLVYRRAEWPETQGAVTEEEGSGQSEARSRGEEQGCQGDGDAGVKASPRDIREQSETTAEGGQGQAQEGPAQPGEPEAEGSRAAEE
PKA-R2B act = activators of PKA-R2B holoenzyme, primary screen, biochemical, fluorescence polarization, Cy5-IP20, human; cAMP-dependent protein kinase catalytic subunit beta (Homo sapiens) + cAMP-dependent …; PKA-R2B holoenzyme dissociation; R2B truncated from residue 108, S112A mutant; 0% DMSO only, 100% 113 µM cGMP; activation, % at 11.4 µM; 340,000 compounds, 0.079% hits;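 active = activation above a cutoff set at the mean over all compounds plus 3 SD, cut at about 18% in these data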;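 note: higher means more holoenzyme dissociation and a rise in polarization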
Active calls of the source: *; / = no result shown.

SMILES	PKA-R1A activ	Tb MetRS inh	Cardio protect	Rin1-Abl PPI inh	PKA-R2B act
O=C(CCc1nc2ccccc2c(=O)[nH]1)Nc1nc(-c2cccs2)cs1	-5	0	65*	-3	-8
O=C(CCc1nc2ccccc2c(=O)[nH]1)N1CCN(S(=O)(=O)c2ccc(F)cc2)CC1	-6	0	86*	4	-11
COC(=O)C(NC(=O)c1cccnc1Cl)C(C)C (stereo unspecified)	7	0	-5	-1	1
Cc1ccc(CNC(=O)c2oc3ccc(S(=O)(=O)N4CCOCC4)cc3c2C)cc1	-2	-1	51*	2	-2
N#Cc1ccc(C(=O)N2CCCCC2c2cc(C(=O)Nc3cccc(C#N)c3)no2)cc1 (stereo unspecified)	/	0	5	-2	/
Cc1[nH]c2ccccc2c1/C=N/NC(=O)c1cc(-c2cccs2)[nH]n1	-9	-1	51*	1	-16
COc1cccc(-n2c(SCC(=O)NC3CC3)nc3ccccc3c2=O)c1	-16	0	7	0	-8
O=C(Nc1ccc(CN2CCOCC2)cc1)c1ccc(-c2cccc([N+](=O)[O-])c2)o1	0	0	62*	-2	-1
CCCCCCCC/C=C\CCCCCCCC(=O)NCCc1ccc(O)c(O)c1	-7	0	67*	8	-4
CN(CC(=O)Nc1ccccc1Cl)C(=O)CCc1nc2ccccc2c(=O)[nH]1	4	0	64*	0	-3
O=C1Nc2ccccc2N=C(c2ccccc2)C1Br (stereo unspecified)	-7	-1	-3	3	3
O=C(NN1C(=O)/C(=C\c2cccnc2)SC1=S)C(c1ccccc1)c1ccccc1	1	-1	60*	2	-4
CCN(CC)S(=O)(=O)c1ccc(S(=O)(=O)N2CCC(C(=O)NC3CCN(Cc4ccccc4)CC3)CC2)cc1	-9	0	2	-2	0
COc1ccc(N2CC(C(=O)N(C)CC(=O)Nc3ccc(Cl)c(C(F)(F)F)c3)CC2=O)c(OC)c1 (stereo unspecified)	-7	0	-6	0	-8
CNC(=O)CCSc1ccc(C)cc1	0	1	2	-1	3
COC(=O)c1sccc1S(=O)(=O)NCc1ccc(S(N)(=O)=O)cc1	-9	0	1	3	0
COCCSc1nc2c(c(=O)[nH]c(=O)n2C)n1Cc1cccc(C)c1	-5	0	-9	11*	-7
COc1cccc(CN(C)C(=O)C(Cc2ccccc2)NC(=O)c2ccccc2)c1OC (stereo unspecified)	1	0	57*	5	-17
CCOc1ccc(S(=O)(=O)c2c[nH]c3ccc(C)cc3c2=O)cc1	-9	4	6	0	-6
C=CCn1c(C)cc(-c2csc(NC(=O)CCc3nc4ccccc4c(=O)[nH]3)n2)c1C	9	0	16	-3	4
CCc1nc(N=Nc2c(O)[nH]c3ccccc23)c2c3c(sc2n1)CCC3	-4	0	69*	-3	0
Oc1c(Br)cc(Br)cc1C=NCc1ccc(F)cc1	-11	0	60*	1	7
COc1ccccc1NS(=O)(=O)c1cc(NC(=O)CCc2nc3ccccc3c(=O)[nH]2)ccc1C	-5	0	94*	-2	-3
O=C(Cc1c(F)cccc1Cl)OCC(=O)N1CCN(c2ccccc2)CC1	9	0	-4	-1	-4
O=C(NCc1nnc(SCC(=O)N2CCCCC2)o1)c1c(F)cccc1Cl	-5	0	2	-1	5
SMILES	PKA-R1A activ	Tb MetRS inh	Cardio protect	Rin1-Abl PPI inh	PKA-R2B act
COc1ccc(S(=O)(=O)N2CC(O)CC2C(=O)OCc2nc3sc(C)c(C)c3c(=O)[nH]2)cc1 (stereo unspecified)	-9	0	79*	3	-9
CCc1nn2c(=O)cc(COC(=O)c3cc(Cl)c(OC)c(OC)c3)nc2s1	-10	0	-9	4	4
Oc1c(Br)cc(Br)cc1C=NCc1ccccc1	-8	1	76*	3	-8
C[N+]1(CC(O)COCC2COc3ccccc3O2)CCOCC1 (stereo unspecified)	1	-2	5	-3	7
N#C/C(=C/c1ccc(N2CCCC2)c([N+](=O)[O-])c1)c1nc2ccccc2[nH]1	-7	0	1	-8	-4
Cc1[nH]n(C2=NCCS2)c(=O)c1N=Nc1cccc(C(F)(F)F)c1	4	-1	62*	-3	-7
O=C(Nc1ccccc1)c1nc[nH]c1C(=O)NCCCCNC(=O)c1[nH]cnc1C(=O)Nc1ccccc1	-8	0	81*	2	-6
Oc1c(Br)cc(Br)cc1/C=N/c1nc2c(s1)CCCC2	-6	0	59*	7	0
Cc1cc(C(=O)COc2ccc(F)cc2Br)c(C)n1C1CC1	6	0	-16	2	0
O=C1CSC(=S)N1/N=C/c1ccc(O)c(O)c1O	1	0	17	30*	4
Cc1cc2c(N=O)c(NO)ccc2[nH]1	-9	0	57*	12*	-4
N#CCCN(C(=O)COC(=O)CCc1nc2ccccc2c(=O)[nH]1)c1ccc(F)cc1	-5	-1	54*	7	-4
CCOC(=O)CC1COCCN1C(=O)CCc1nnc(-c2ccsc2)o1 (stereo unspecified)	4	-1	1	1	-9
CCOc1ccccc1CNn1cnnc1SCC(=O)NC(C)(C)C	2	0	-3	5	-15
CCCC(=O)Nc1cccc(NC(=O)c2cccc([N+](=O)[O-])c2C)c1	-2	0	3	-2	1
O=C(CNC(=O)c1cccc(Br)c1)N/N=C/c1cc(Br)cc(Br)c1O	-2	1	59*	5	6
Cn1c(C(=O)NCc2cccs2)cc2c(=O)n(C)c3ccccc3c21	-9	-1	68*	-4	-9
COc1ccc(NCc2cc3cc(OC)ccc3[nH]c2=O)cc1	-12	-1	99*	1	-6
CC12CCC(C(=O)Nc3ccncc3)(CC1O)C2(C)C (stereo unspecified)	-9	0	6	0	12
COc1cc(-c2cc(NC(C)=O)c3ncc(-c4ccc(C(C)=O)cc4)n3c2)cc(OC)c1OC	/	0	61*	0	/
Cc1[nH]c2ccccc2c1C(=O)CSc1nc2ccccc2[nH]1	-4	3	66*	-1	-8
O=C(NCC(c1ccccc1)N1CCCC1)C1CCN(C(=O)Nc2ccccc2)CC1 (stereo unspecified)	10	0	1	1	-10
c1ccc(CN2CCN(c3ncnc4c3[nH]c3ccccc34)CC2)cc1	-11	6.2*	-26	0	-13
CC1CN(S(=O)(=O)c2ccc(C(=O)Nc3nnc(-c4ccc5c(c4)CCCC5)o3)cc2)CC(C)O1 (stereo unspecified)	0	0	62*	-2	6
